Measured values as given in paper PMC5378063 (Medicinal chemistry (Shariqah (United Arab Emirates)), 2009).
≈ marks a conversion by molar mass, not a printed value.

Legend:
[1] = system: M.tuberculosis H37Rv INHr; experiment: MIC, agar dilution method; assay type: cell-based, Mycobacterium tuberculosis
M.bovis BCG Tokyo = experiment: MIC, agar dilution method; assay type: cell-based
[2] = system: M.intracellulare ATCC15984; experiment: MIC, agar dilution method; assay type: cell-based
[3] = system: M.tuberculosis H37Rv RFPr; experiment: MIC, agar dilution method; assay type: cell-based, Mycobacterium tuberculosis
M.avium Flamingo = experiment: MIC, agar dilution method; assay type: cell-based
M.tuberculosis H37Rv = experiment: MIC, agar dilution method; assay type: cell-based, Mycobacterium tuberculosis
M.aurum = experiment: MIC, agar dilution method; assay type: cell-based
M.fortuitum NIHJ1615 = experiment: MIC, agar dilution method; assay type: cell-based
bacterial growth = experiment: In vitro rescue studies with vitamin K supplementation; assay type: cell-based; conditions: 22a ~2μM; vitamin K even at 400 μM
M.smegmatis Takeo = experiment: MIC, agar dilution method; assay type: cell-based
DosS or DosR = experiment: DosS/DosR upregulation; assay type: cell-based, Mycobacterium tuberculosis; conditions: unpublished data
nonreplicating Mtb = experiment: Killing of nonreplicating bacteria, Wayne low oxygen model; assay type: cell-based, Mycobacterium tuberculosis
In short: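 Aerobic preculture diluted 100-fold into tubes sealed with rubber septa, degassed with N₂ and held anaerobically for 24 days, into nonreplicating phase 2 of a modified Wayne model. Test compound in degassed solution was added and incubation continued for 96 h. Suspensions were then diluted and plated, grown aerobically at 37 °C, and colonies counted.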

[4] = Mycobacterium tuberculosis, H37RV
[5] = Mycobacterium tuberculosis variant bovis BCG, BCG
[6] = Mycobacterium intracellulare, ATCC15984
[7] = 10 μg/mL, 96 h exposure after 24 days anaerobic

## NNC(=O)c1ccncc1 [INH, isoniazid]
[1]; [4]
  MIC: > 25 µg/mL
M.bovis BCG Tokyo; [5]
  MIC: 0.1 µg/mL (≈ 0.729 µM)
[2]; [6]
  MIC: 12.5 µg/mL (≈ 91.1 µM)
[3]; [4]
  MIC: 0.05 µg/mL (≈ 0.365 µM)
M.avium Flamingo; Mycobacterium avium
  MIC: > 25 µg/mL
M.tuberculosis H37Rv; [4]
  MIC: 0.1 µg/mL (≈ 0.729 µM)

## CO[C@H]1/C=C/O[C@@]2(C)Oc3c(C)c(O)c4c(O)c(c(/C=N/N5CCN(C)CC5)c(O)c4c3C2=O)NC(=O)/C(C)=C\C=C\[C@H](C)[C@H](O)[C@@H](C)[C@@H](O)[C@@H](C)[C@H](OC(C)=O)[C@@H]1C [RFP, rifampicin]
M.bovis BCG Tokyo; [5]
  MIC: 0.1 µg/mL (≈ 0.122 µM)
[2]; [6]
  MIC: 3.1 µg/mL (≈ 3.77 µM)
[3]; [4]
  MIC: > 25 µg/mL
M.avium Flamingo; Mycobacterium avium
  MIC: 3.1 µg/mL (≈ 3.77 µM)
M.tuberculosis H37Rv; [4]
  MIC: 0.2 µg/mL (≈ 0.243 µM)

## C=CCN(C)CCCCCCCCOc1ccc(C(=O)c2ccc(Cl)cc2)c(O)c1 [22a, allylaminomethanone-A]
M.aurum
  MIC: 6.3 µg/mL (≈ 14.7 µM)
[1]; M.tuberculosis H37Rv INHr, agar dilution
  MIC: 1.5 µg/mL (≈ 3.49 µM)
M.fortuitum NIHJ1615
  MIC: 12.5 µg/mL (≈ 29.1 µM)
M.bovis BCG Tokyo; M.bovis BCG Tokyo, agar dilution
  MIC: 3.1 µg/mL (≈ 7.21 µM)
[2]; M.intracellulare ATCC15984, agar dilution
  MIC: 6.3 µg/mL (≈ 14.7 µM)
Bacterial growth
  rescue of bacterial growth by supplementation with vitamin K: not completely rescued
[3]; M.tuberculosis H37Rv RFPr, agar dilution
  MIC: 1.5 µg/mL (≈ 3.49 µM)
M.smegmatis Takeo
  MIC: 12.5 µg/mL (≈ 29.1 µM)
M.avium Flamingo; M.avium Flamingo, agar dilution
  MIC: 6.3 µg/mL (≈ 14.7 µM)
M.tuberculosis H37Rv; M.tuberculosis H37Rv, agar dilution
  MIC: 1.0 µg/mL (≈ 2.33 µM)
DosS or DosR
  upregulation of DosS or DosR: did not upregulate
Nonreplicating Mtb; [7]
  more effective in killing nonreplicating bacteria than ethambutol: 320 fold
  more effective in killing nonreplicating bacteria than isoniazid: 180 fold
  more effective in killing nonreplicating bacteria than rifampicin: 3 fold
Nonreplicating Mtb; 50 μg/mL, 96 h exposure
  colonies after treatment of nonreplicating Mtb: no countable colonies
